In ChEMBL document CHEMBL1949496, “Synthesis of [¹⁸F]-labeled (2-(2-fluoroethoxy)ethyl)triphenylphosphonium cation as a potential agent for myocardial imaging using positron emission tomography” (Bioorg Med Chem Lett, 2012):

Key:
[1] = test system: Heart; experiment: Biodistribution in BALB/c mouse heart at 7.4 MBq, iv after 60 mins by gamma counting; type: ADME, organism-based; conditions: in vivo, 1 h
Summary of the method: (§1)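 Tracer given intravenously to BALB/c mice; animals sampled at 10, 30, 60 and 120 min after injection. Organ radioactivity expressed as percentage of injected dose per gram of tissue (% ID/g), n = 12.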

[2] = test system: Heart; experiment: Biodistribution in BALB/c mouse heart at 7.4 MBq, iv after 10 mins by gamma counting; type: ADME, organism-based; conditions: in vivo; summary of the method: as §1
[3] = test system: Blood; experiment: Biodistribution in BALB/c mouse blood at 7.4 MBq, iv after 60 mins by gamma counting; type: ADME, organism-based; conditions: in vivo, 1 h; summary of the method: as §1
[4] = test system: Blood; experiment: Biodistribution in BALB/c mouse blood at 7.4 MBq, iv after 120 mins by gamma counting; type: ADME, organism-based; conditions: in vivo, 2 h; summary of the method: as §1
[5] = test system: Blood; experiment: Biodistribution in BALB/c mouse blood at 7.4 MBq, iv after 30 mins by gamma counting; type: ADME, organism-based; conditions: in vivo, 0.5 h; summary of the method: as §1
[6] = test system: Nucleic Acid; experiment: Ratio of drug uptake in rat H9c2 cells to mouse NIH3T3 cells after 0.5 to 2 hrs by gamma counting; type: ADME, cell-based
[7] = test system: Blood; experiment: Biodistribution in BALB/c mouse blood at 7.4 MBq, iv after 10 mins by gamma counting; type: ADME, organism-based; conditions: in vivo; summary of the method: as §1
[8] = test system: H9c2; experiment: Cellular uptake in rat H9c2 cells after 0.5 to 2 hrs by gamma counting in presence of CCCP; type: ADME, cell-based
Summary of the method: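 H9c2 cells incubated with radiotracer at 37 °C for 0.5, 1 or 2 h in the presence of 0.5 µM protonophore CCCP, which abolishes mitochondrial membrane potential. Uptake expressed as percentage of applied radioactivity; means ± SD of three measurements.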

[9] = test system: H9c2; experiment: Cellular uptake in rat H9c2 cells after 0.5 hrs by gamma counting; type: ADME, cell-based; conditions: h9c2, 0.5 h
Summary of the method: (§2)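 Radiotracer incubated with H9c2 cells at 37 °C for 0.5, 1 or 2 h. Uptake expressed as percentage of applied radioactivity; means ± SD of three measurements.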

[10] = test system: H9c2; experiment: Cellular uptake in rat H9c2 cells after 2 hrs by gamma counting; type: ADME, cell-based; conditions: h9c2, 2 h; summary of the method: as §2
[11] = test system: Heart; experiment: Biodistribution in BALB/c mouse heart at 7.4 MBq, iv after 120 mins by gamma counting; type: ADME, organism-based; conditions: in vivo, 2 h; summary of the method: as §1
[12] = test system: Lung; experiment: Biodistribution in BALB/c mouse lung at 7.4 MBq, iv after 10 mins by gamma counting; type: ADME, organism-based; conditions: in vivo; summary of the method: as §1
[13] = test system: Lung; experiment: Biodistribution in BALB/c mouse lung at 7.4 MBq, iv after 30 mins by gamma counting; type: ADME, organism-based; conditions: in vivo, 0.5 h; summary of the method: as §1
[14] = test system: Lung; experiment: Biodistribution in BALB/c mouse lung at 7.4 MBq, iv after 60 mins by gamma counting; type: ADME, organism-based; conditions: in vivo, 1 h; summary of the method: as §1
[15] = test system: Lung; experiment: Biodistribution in BALB/c mouse lung at 7.4 MBq, iv after 120 mins by gamma counting; type: ADME, organism-based; conditions: in vivo, 2 h; summary of the method: as §1
[16] = test system: Liver; experiment: Biodistribution in BALB/c mouse liver at 7.4 MBq, iv after 10 mins by gamma counting; type: ADME, organism-based; conditions: in vivo; summary of the method: as §1
[17] = test system: Liver; experiment: Biodistribution in BALB/c mouse liver at 7.4 MBq, iv after 30 mins by gamma counting; type: ADME, organism-based; conditions: in vivo, 0.5 h; summary of the method: as §1
[18] = test system: Liver; experiment: Biodistribution in BALB/c mouse liver at 7.4 MBq, iv after 60 mins by gamma counting; type: ADME, organism-based; conditions: in vivo, 1 h; summary of the method: as §1
[19] = test system: Liver; experiment: Biodistribution in BALB/c mouse liver at 7.4 MBq, iv after 120 mins by gamma counting; type: ADME, organism-based; conditions: in vivo, 2 h; summary of the method: as §1
[20] = test system: Spleen; experiment: Biodistribution in BALB/c mouse spleen at 7.4 MBq, iv after 10 mins by gamma counting; type: ADME, organism-based; conditions: in vivo; summary of the method: as §1
[21] = test system: Spleen; experiment: Biodistribution in BALB/c mouse spleen at 7.4 MBq, iv after 30 mins by gamma counting; type: ADME, organism-based; conditions: in vivo, 0.5 h; summary of the method: as §1
[22] = test system: Spleen; experiment: Biodistribution in BALB/c mouse spleen at 7.4 MBq, iv after 60 mins by gamma counting; type: ADME, organism-based; conditions: in vivo, 1 h; summary of the method: as §1
[23] = test system: Spleen; experiment: Biodistribution in BALB/c mouse spleen at 7.4 MBq, iv after 120 mins by gamma counting; type: ADME, organism-based; conditions: in vivo, 2 h; summary of the method: as §1
[24] = test system: Stomach; experiment: Biodistribution in BALB/c mouse stomach at 7.4 MBq, iv after 10 mins by gamma counting; type: ADME, organism-based; conditions: in vivo; summary of the method: as §1
[25] = test system: Stomach; experiment: Biodistribution in BALB/c mouse stomach at 7.4 MBq, iv after 30 mins by gamma counting; type: ADME, organism-based; conditions: in vivo, 0.5 h; summary of the method: as §1
[26] = test system: Stomach; experiment: Biodistribution in BALB/c mouse stomach at 7.4 MBq, iv after 60 mins by gamma counting; type: ADME, organism-based; conditions: in vivo, 1 h; summary of the method: as §1
[27] = test system: Stomach; experiment: Biodistribution in BALB/c mouse stomach at 7.4 MBq, iv after 120 mins by gamma counting; type: ADME, organism-based; conditions: in vivo, 2 h; summary of the method: as §1
[28] = test system: Intestine; experiment: Biodistribution in BALB/c mouse intestine at 7.4 MBq, iv after 10 mins by gamma counting; type: ADME, organism-based; conditions: in vivo; summary of the method: as §1
[29] = test system: Intestine; experiment: Biodistribution in BALB/c mouse intestine at 7.4 MBq, iv after 30 mins by gamma counting; type: ADME, organism-based; conditions: in vivo, 0.5 h; summary of the method: as §1
[30] = test system: Intestine; experiment: Biodistribution in BALB/c mouse intestine at 7.4 MBq, iv after 60 mins by gamma counting; type: ADME, organism-based; conditions: in vivo, 1 h; summary of the method: as §1
[31] = test system: Intestine; experiment: Biodistribution in BALB/c mouse intestine at 7.4 MBq, iv after 120 mins by gamma counting; type: ADME, organism-based; conditions: in vivo, 2 h; summary of the method: as §1
[32] = test system: Kidney; experiment: Biodistribution in BALB/c mouse kidney at 7.4 MBq, iv after 10 mins by gamma counting; type: ADME, organism-based; conditions: in vivo; summary of the method: as §1

## [18F]CCOCC[P+](c1ccccc1)(c1ccccc1)c1ccccc1
[1]
  Drug uptake: 19.96 % ID/g
[2]
  Drug uptake: 35.23 % ID/g
[3]
  Drug uptake: 0.23 % ID/g
[4]
  Drug uptake: 0.24 % ID/g
[5]
  Drug uptake: 0.22 % ID/g
[6]
  Ratio: 2
[7]
  Drug uptake: 0.64 % ID/g
[8]
  Drug uptake: Not Active
[9]
  Drug uptake: 0.47%
[10]
  Drug uptake: 0.68%
[11]
  Drug uptake: 24.27 % ID/g
[12]
  Drug uptake: 7.69 % ID/g
[13]
  Drug uptake: 5.18 % ID/g
[14]
  Drug uptake: 4.01 % ID/g
[15]
  Drug uptake: 5.55 % ID/g
[16]
  Drug uptake: 3.57 % ID/g
[17]
  Drug uptake: 2.42 % ID/g
[18]
  Drug uptake: 2.03 % ID/g
[19]
  Drug uptake: 1.33 % ID/g
[20]
  Drug uptake: 3.35 % ID/g
[21]
  Drug uptake: 2.81 % ID/g
[22]
  Drug uptake: 1.95 % ID/g
[23]
  Drug uptake: 1.23 % ID/g
[24]
  Drug uptake: 3.75 % ID/g
[25]
  Drug uptake: 3.98 % ID/g
[26]
  Drug uptake: 4.72 % ID/g
[27]
  Drug uptake: 2.49 % ID/g
[28]
  Drug uptake: 9.14 % ID/g
[29]
  Drug uptake: 8.52 % ID/g
[30]
  Drug uptake: 4.67 % ID/g
[31]
  Drug uptake: 2.66 % ID/g
[32]
  Drug uptake: 36.05 % ID/g
